In assay [1] the target is T1, Serine/threonine-protein kinase ULK1 (Homo sapiens) (UniProt O75385).
T1 sequence (whole entry): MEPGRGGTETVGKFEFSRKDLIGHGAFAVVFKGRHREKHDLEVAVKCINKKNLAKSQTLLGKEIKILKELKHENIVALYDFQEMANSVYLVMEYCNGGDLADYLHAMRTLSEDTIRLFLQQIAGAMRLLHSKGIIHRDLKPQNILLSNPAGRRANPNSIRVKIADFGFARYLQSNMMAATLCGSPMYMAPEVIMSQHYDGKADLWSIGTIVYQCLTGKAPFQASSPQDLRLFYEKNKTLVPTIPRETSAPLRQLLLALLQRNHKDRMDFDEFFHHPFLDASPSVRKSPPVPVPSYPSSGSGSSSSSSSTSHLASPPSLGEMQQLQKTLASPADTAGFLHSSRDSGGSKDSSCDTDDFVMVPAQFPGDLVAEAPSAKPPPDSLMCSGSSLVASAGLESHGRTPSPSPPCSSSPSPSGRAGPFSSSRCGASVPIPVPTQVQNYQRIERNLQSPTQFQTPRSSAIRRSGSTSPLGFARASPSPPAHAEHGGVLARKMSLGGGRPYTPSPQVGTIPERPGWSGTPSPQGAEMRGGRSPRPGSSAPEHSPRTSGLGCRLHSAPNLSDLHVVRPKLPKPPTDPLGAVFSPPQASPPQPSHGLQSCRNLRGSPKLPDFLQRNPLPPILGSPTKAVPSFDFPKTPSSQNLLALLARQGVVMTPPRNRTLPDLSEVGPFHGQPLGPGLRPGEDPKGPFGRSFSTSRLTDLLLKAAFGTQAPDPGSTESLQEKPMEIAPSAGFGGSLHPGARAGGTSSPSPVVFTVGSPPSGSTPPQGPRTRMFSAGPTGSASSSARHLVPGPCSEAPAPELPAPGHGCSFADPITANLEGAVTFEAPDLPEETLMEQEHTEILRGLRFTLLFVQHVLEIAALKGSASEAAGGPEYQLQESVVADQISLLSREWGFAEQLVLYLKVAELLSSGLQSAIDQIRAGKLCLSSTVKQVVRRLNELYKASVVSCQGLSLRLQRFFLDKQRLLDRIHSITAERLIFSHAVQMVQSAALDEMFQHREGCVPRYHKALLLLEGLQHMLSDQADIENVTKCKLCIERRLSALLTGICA
In words: Inhibition of ULK1 mediated autophagy in human A549 cells assessed as decrease in beclin1 level at 2 to 8 uM measured after 1 hrs by Western blot analysis. Format: cell-based. The note with it: dose 2-8 µM. The procedure, abridged:
(§1)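 Treated A549 cells, adherent and floating, were collected and lysed in RIPA buffer with protease and phosphatase inhibitors. Lysates were spun at 12,000 g, 4 °C, 15 min, and protein measured by BCA. Proteins were run on SDS-PAGE and moved to nitrocellulose, blocked 1 h in TBST with 5% skim milk, and probed overnight at 4 °C with primary antibodies. HRP secondary antibody was applied 1 h at room temperature, with ECL detection.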
A general note: In western blotting, separated proteins are transferred to a membrane and probed.

Assay [2] concerns the target T1, Serine/threonine-protein kinase ULK1 (Homo sapiens). In words: Inhibition of ULK1 mediated autophagy in human A549 cells assessed as p62 degradation at 2 to 8 uM measured after 1 hrs by Western blot analysis. The note with it: dose 2-8 µM. The format is cell-based. The method in brief: as §1
Assay [3] deals with A549. Put plainly: Induction of apoptosis in human A549 cells assessed as reduction in Bcl2 protein expression at 2 to 8 uM by Western blot analysis. The conditions noted are these: dose 2-8 µM. Format: functional, cell-based. The method in brief:
as §1

Assay [4] addresses T1, Serine/threonine-protein kinase ULK1 (Homo sapiens). Put plainly: Inhibition of ULK1 mediated autophagy in human A549 cells assessed as reduction in conversion of LC3 1 to LC3-2 at 2 to 8 uM measured after 1 hrs by Western blot analysis. Format: cell-based. The note with it: dose 2-8 µM. The procedure, abridged:
as §1

A further assay relates to MCF7. Put plainly: Antiproliferative activity against human MCF-7 cells assessed as reduction in cell viability after 24 hrs by MTT assay. Format: functional, cell-based. The conditions noted are these: MCF7, 24 h. The procedure, abridged: (§2)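 Cells seeded at 5.5 × 10⁴ cells/mL in 96-well plates and grown 24 h before exposure to graded compound concentrations. Viability read by MTT after 24 h. A549, MCF-7 and MDA-MB-468 were kept in DMEM with 10% FBS under 5% CO₂; HL60 and U937 in RPMI 1640 with 10% FBS. IC50 taken as mean of triplicate tests.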
For orientation: Tetrazolium dyes change colour on reduction, which living cells bring about.

The target of assay [5] is T1, Serine/threonine-protein kinase ULK1 (Homo sapiens). In words: Induction of downregulation of ULK1-mediated autophagy in human A549 cells assessed as phosphorylation at Ser317 preincubated for 24 hrs by Western blot analysis. The note with it: dose microM <=8, time 24.0 hrs. The format is cell-based. The method in brief: as §1
For assay [6], the system named is A549. In words: Induction of apoptosis in human A549 cells assessed as morphological changes upto 8 uM incubated for 24 hrs in dark by Hoechst 33258 staining based fluorescence microscopy. The note with it: dose microM <=8, time 24.0 hrs.
The subject of assay [7] is A549. Put plainly: Induction of apoptosis in human A549 cells assessed as increase in Bax protein expression at 2 to 8 uM by Western blot analysis. The format is functional, cell-based. The conditions noted are these: dose 2-8 µM. The procedure, abridged:
as §1

In assay [8] the target is T1, Serine/threonine-protein kinase ULK1 (Homo sapiens). In words: Inhibition of human ULK1 in human A549 cells under normal condition assessed as decrease in phosphorylated-Beclin 1(ser15) level by immunoblotting analysis. The format is cell-based. The procedure, abridged:
as §1

Assay [9] shares this target. Put plainly: Inhibition of recombinant human ULK1 at 10 uM preincubated for 60 mins followed by substrate addition and measured after 30 mins by ADP-glo assay. The note with it: time 90.0 min. The method in brief:
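Recombinant ULK1 activity was measured by ADP-Glo luminescence of ADP formed, in 40 mM Tris pH 7.5, 20 mM MgCl₂, 0.1 mg/ml BSA and […]. After the kinase reaction, plates were mixed 2 min and held 40 min at room temperature. Detection reagent was then added for 30 min at room temperature before luminescence was read.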

The target is the same in assay [10]. Put plainly: Inhibition of human ULK1 in human A549 cells under normal condition assessed as decrease in phosphorylated-Atg13 (ser318) level by immunoblotting analysis. Format: cell-based. The method in brief:
as §1

The test system of a further assay is U-937. In words: Antiproliferative activity against human U937 cells assessed as reduction in cell viability after 24 hrs by MTT assay. The format is functional, cell-based. The note with it: U-937, 24 h. The method in brief: as §2
Assay [11] has as its target T1, Serine/threonine-protein kinase ULK1 (Homo sapiens). In words: Inhibition of ULK1 mediated autophagy in human A549 cells transfected with GFP-mRFP-LC3 assessed as increase in LC3 puncta measured after 6 hrs by fluorescence microscopic analysis. Format: cell-based. The procedure, abridged:
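A549 cells were transfected with GFP/mRFP-LC3 for 6 h. Transfected cells were used 24 h later, and LC3 puncta were examined by fluorescence microscopy.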

For assay [12] the target is unchanged. In words: Inhibition of human ULK1 in human A549 cells under nutrient starvation condition assessed as decrease in phosphorylated- Atg13 (ser318) level by immunoblotting analysis. Format: cell-based. The procedure, abridged:
as §1

Another assay deals with MDA-MB-468. In words: Antiproliferative activity against human MDA-MB-468 cells assessed as reduction in cell viability after 24 hrs by MTT assay. The format is functional, cell-based. The note with it: MDA-MB-468, 24 h. The method in brief:
as §2

Assay [13] relates to A549. Put plainly: Induction of apoptosis in human A549 cells assessed as increase in caspase 3 protein expression at 2 to 8 uM by Western blot analysis. The note with it: dose 2-8 µM. Format: functional, cell-based. The procedure, abridged:
as §1

The subject of a further assay is HL-60. In words: Antiproliferative activity against human HL60 cells assessed as reduction in cell viability after 24 hrs by MTT assay. The format is functional, cell-based. The conditions noted are these: HL-60, 24 h. The method in brief: as §2
Assay [14] addresses T1, Serine/threonine-protein kinase ULK1 (Homo sapiens). Put plainly: Inhibition of human ULK1 in human A549 cells under nutrient starvation condition assessed as decrease in phosphorylated-Beclin 1(ser15) level by immunoblotting analysis. The format is cell-based. The procedure, abridged: as §1
The subject of assay [15] is A549. Put plainly: Antiproliferative activity against human A549 cells assessed as reduction in cell viability after 24 hrs by MTT assay. The conditions noted are these: A549, 24 h. Format: functional, cell-based. The method in brief: as §2

Calls of active or inactive are those of the source. The calls are words filed in the database; no cut-off is given here.

Broadly, the inhibition is the relative decrease from the control value, in per cent. The IC50 is the concentration that inhibits the measured activity by half. `COc1cc(Nc2ncc(Br)c(Oc3ccc([N+](=O)[O-])cc3F)n2)cc(OC)c1OC`: the inhibition entry in [1], in assay [4], in assay [8], in assay [12] and in assay [14] was “Active” each time. Besides, the outcome (in assay [2]; in the assay with A549 [3]; in the assay on A549 [7]; in assay [10]; in assay [11]; in the assay with A549 [13]) was Active. Also, the IC50 in the assay with MCF7 was determined as 19.6 µM; with U-937, 12.9 µM; with MDA-MB-468, 16.8 µM; with HL-60, 10.9 µM; in the assay with A549 [15] it was 1.94 µM. The Activity result (in assay [5]; with A549 [6]) was “Dose-dependent effect” throughout. Also, the inhibition in assay [9] was determined as 99.2%.

For the origin of these results see ChEMBL document CHEMBL4706589, “Discovery of 5-bromo-4-phenoxy-N-phenylpyrimidin-2-amine derivatives as novel ULK1 inhibitors that block autophagy and induce apoptosis in non-small cell lung cancer” (Eur J Med Chem, 2020).
